ChEMBL document CHEMBL1649128, “SC29EK, a peptide fusion inhibitor with enhanced alpha-helicity, inhibits replication of human immunodeficiency virus type 1 mutants resistant to enfuvirtide” (Antimicrob Agents Chemother, 2009)
Activity calls are given as the source filed them. The calls are words filed in the database; no cut-off is given here. Non-standard residues stand in square brackets, D forms with d. Nle = CCCC[C@H](N)C(=O)O

Assays:
[1] = system: Human immunodeficiency virus 1; assay: Antiviral activity against enfuvirtide-resistant Human immunodeficiency virus 1 NL4-3 harboring gp41 D36G mutation by MAGI assay using human HeLa Cd4/LTR-beta-galactosidase cells; assay type: functional, organism-based
[2] = system: Human immunodeficiency virus 1; assay: (§1) Antiviral activity against enfuvirtide-resistant Human immunodeficiency virus 1 NL4-3 harboring gp41 D36G/N126K mutation by MAGI assay using human HeLa Cd4/LTR-beta-galactosidase cells relative to HIV1 NL4-3 gp41 D36G mutant; assay type: functional
[3] = system: Human immunodeficiency virus 1; assay: Antiviral activity against enfuvirtide-resistant Human immunodeficiency virus 1 NL4-3 harboring gp41 D36G/N43D mutation by MAGI assay using human HeLa Cd4/LTR-beta-galactosidase cells relative to HIV1 NL4-3 gp41 D36G mutant; assay type: functional
[4] = system: Human immunodeficiency virus 1; assay: Antiviral activity against enfuvirtide-resistant Human immunodeficiency virus 1 NL4-3 harboring gp41 D36G/N43D/S138A mutation by MAGI assay using human HeLa Cd4/LTR-beta-galactosidase cells relative to HIV1 NL4-3 gp41 D36G mutant; assay type: functional
[5] = system: Human immunodeficiency virus 1; assay: Antiviral activity against enfuvirtide-resistant Human immunodeficiency virus 1 NL4-3 harboring gp41 D36G/V38A mutation by MAGI assay using human HeLa Cd4/LTR-beta-galactosidase cells; assay type: functional, organism-based
[6] = system: Human immunodeficiency virus 1; assay: as §1, with “D36G/I37K/N126K/L204I” for “D36G/N126K”, “mutation and 5-amino-acid deletion in the V4 region of gp120 protein” for “mutation”, “mutant by MAGI assay” for “mutant”; assay type: functional
[7] = system: Human immunodeficiency virus 1; assay: Antiviral activity against enfuvirtide-resistant Human immunodeficiency virus 1 NL4-3 by MAGI assay using human HeLa Cd4/LTR-beta-galactosidase cells; assay type: functional, organism-based; settings: Human immunodeficiency virus 1, NL4-3, HeLa
[8] = system: Human immunodeficiency virus 1; assay: Antiviral activity against enfuvirtide-resistant Human immunodeficiency virus 1 NL4-3 harboring gp41 D36G/N43D mutation by MAGI assay using human HeLa Cd4/LTR-beta-galactosidase cells; assay type: functional, organism-based
[9] = system: Human immunodeficiency virus 1; assay: Antiviral activity against enfuvirtide-resistant Human immunodeficiency virus 1 NL4-3 harboring gp41 D36G/N126K mutation by MAGI assay using human HeLa Cd4/LTR-beta-galactosidase cells; assay type: functional, organism-based
[10] = system: Human immunodeficiency virus 1; assay: Antiviral activity against enfuvirtide-resistant Human immunodeficiency virus 1 NL4-3 harboring gp41 D36G/V38A mutation by MAGI assay using human HeLa Cd4/LTR-beta-galactosidase cells relative to HIV1 NL4-3 gp41 D36G mutant; assay type: functional
[11] = system: Human immunodeficiency virus 1; assay: Antiviral activity against enfuvirtide-resistant Human immunodeficiency virus 1 NL4-3 by MAGI assay using human HeLa Cd4/LTR-beta-galactosidase cells relative to HIV1 NL4-3 gp41 D36G mutant; assay type: functional
[12] = system: Human immunodeficiency virus 1; assay: Antiviral activity against enfuvirtide-resistant Human immunodeficiency virus 1 NL4-3 harboring gp41 D36G/N43D/S138A mutation by MAGI assay using human HeLa Cd4/LTR-beta-galactosidase cells; assay type: functional, organism-based
[13] = system: Human immunodeficiency virus 1; assay: Antiviral activity against enfuvirtide-resistant Human immunodeficiency virus 1 NL4-3 harboring gp41 D36G/I37K/N126K/L204I mutation and 5-amino-acid deletion in the V4 region of gp120 protein by MAGI assay using human HeLa Cd4/LTR-beta-galactosidase cells by MAGI assay; assay type: functional, organism-based
[14] = system: Human immunodeficiency virus 1; assay: Antiviral activity against enfuvirtide-resistant Human immunodeficiency virus 1 NL4-3 by MAGI assay using human HeLa Cd4/LTR-beta-galactosidase cells in presence of 5 to 50% fetal calf serum; assay type: functional, organism-based
How it was run: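 MAGI assay against HIV-1 NL4-3 run with FCS at 5, 10, 20 or 50% in the medium. HeLa CD4/LTR-β-galactosidase cells were inoculated at 60 MAGI U/well, cultured 48 h with drug, and X-gal-stained blue cells counted. Each EC50 was determined three times independently, with Student's t test.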

[15] = system: Human immunodeficiency virus 1; assay: Antiviral activity against enfuvirtide-resistant Human immunodeficiency virus 1 NL4-3 by MAGI assay using human HeLa Cd4/LTR-beta-galactosidase cells in presence fresh human serum after 2 hrs; assay type: functional, organism-based
[16] = system: Human immunodeficiency virus 1; assay: Antiviral activity against Human immunodeficiency virus 1 NL4-3 assessed as decrease in EC50 by MAGI assay relative to ddC; assay type: functional, organism-based
How it was run: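 HeLa CD4/LTR-β-galactosidase (MAGI) cells were seeded at 10^4/well and infected next day with HIV-1 NL4-3 (60 MAGI U/well). They were cultured 48 h with serial drug dilutions in medium containing 5, 10, 20 or 50% FCS, with ddC as the reverse transcriptase inhibitor reference. X-gal-stained blue cells were counted. EC50 is the concentration giving 50% inhibition, determined three times independently.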

Row | Molecule | EC50 [1] [nM] | Ratio EC50 [2] | Ratio EC50 [3] | Ratio EC50 [4] | EC50 [5] [nM] | Ratio EC50 [6] | EC50 [7] [nM] | EC50 [8] [nM] | EC50 [9] [nM] | Ratio EC50 [10] | Ratio EC50 [11] | EC50 [12] [nM] | EC50 [13] [nM] | inhibition [14] | inhibition [15] | inhibition [16]
1 | CC[C@H](C)[C@H](NC(=O)[C@H](CC(C)C)NC(=O)[C@H](CO)NC(=O)[C@H](Cc1cnc[nH]1)NC(=O)[C@@H](NC(=O)[C@H](CC(C)C)NC(=O)[C@H](CO)NC(=O)[C@@H](NC(=O)[C@H](Cc1ccc(O)cc1)NC(=O)[C@H](CC(N)=O)NC(=O)[C@H](CC(N)=O)NC(=O)[C@@H](NC(=O)[C@H](CCC(=O)O)NC(=O)[C@H](CCCNC(=N)N)NC(=O)[C@H](CC(=O)O)NC(=O)[C@H](Cc1c[nH]c2ccccc12)NC(=O)[C@H](CCC(=O)O)NC(=O)[C@@H](CCS)NC(=O)[C@@H](N)Cc1c[nH]c2ccccc12)[C@@H](C)CC)[C@@H](C)O)[C@@H](C)CC)C(=O)N[C@@H](CCC(=O)O)C(=O)N[C@@H](CCC(=O)O)C(=O)N[C@@H](CO)C(=O)N[C@@H](CCC(N)=O)C(=O)N[C@@H](CC(N)=O)C(=O)N[C@@H](CCC(N)=O)C(=O)N[C@@H](CCC(N)=O)C(=O)N[C@@H](CCC(=O)O)C(=O)N[C@@H](CCCCN)C(=O)N[C@@H](CC(N)=O)C(=O)N[C@@H](CCC(N)=O)C(=O)N[C@@H](CCC(=O)O)C(=O)N[C@@H](CC(C)C)C(=O)N[C@@H](CC(C)C)C(=O)O | 52 | 3.7 | >19 | >19 | 504 | >19 | 245 | > 1000 | 192 | 9.7 | 4.7 | > 1000 | > 1000 |  |  | 
2 | H-WEEWDKKIEEYTKKIEELIKKS-OH | 686 | >1.5 | 0.2 | >1.5 | 289 | 0.4 | 217 | 114 | > 1000 | 0.4 | 0.3 | > 1000 | 252 |  |  | 
3 | H-WEEWDKKIEEYTKKIEELIKKSEEQQKKN-OH | 1.9 | 1.4 | 2.2 | 1.8 | 3 | 26 | 2.4 | 4.1 | 2.7 | 1.6 | 1.3 | 3.4 | 50 | Active | Active | 
4 | H-W[Nle]EWDRKIEEYTKKIEELIKKSQEQQEKNEKELKREREREG-OH | 2.4 | 5 | 0.7 | 0.6 | 2.2 | 1.3 | 1.6 | 1.6 | 12 | 0.9 | 0.7 | 1.5 | 3 | Active |  | 
5 | enfuvirtide | 2.4 | 1.4 | 20 | 35 | 23 | 163 | 15 | 49 | 3.4 | 9.6 | 6.3 | 84 | 390 | inactive | Active | inactive
